Experimental findings from ChEMBL document CHEMBL1154740, “Efficient microwave combinatorial synthesis of novel indolic arylpiperazine derivatives as serotoninergic ligands” (Eur J Med Chem, 2010) are described below.

In assay [1] the target is T1, 5-hydroxytryptamine receptor 1A (Rattus norvegicus, UniProt P19327).
T1 sequence (P19327 whole entry): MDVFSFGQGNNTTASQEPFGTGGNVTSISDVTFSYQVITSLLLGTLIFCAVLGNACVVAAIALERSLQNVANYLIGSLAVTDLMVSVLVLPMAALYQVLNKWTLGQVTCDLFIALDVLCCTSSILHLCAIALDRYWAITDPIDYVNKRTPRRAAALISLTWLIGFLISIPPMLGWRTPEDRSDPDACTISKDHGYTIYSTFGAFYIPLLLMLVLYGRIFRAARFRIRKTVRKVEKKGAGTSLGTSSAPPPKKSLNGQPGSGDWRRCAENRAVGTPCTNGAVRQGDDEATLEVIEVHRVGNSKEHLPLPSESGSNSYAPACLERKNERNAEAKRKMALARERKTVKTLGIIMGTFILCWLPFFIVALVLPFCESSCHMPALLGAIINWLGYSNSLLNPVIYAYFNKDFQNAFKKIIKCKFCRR
In words: Displacement of [3H]8OH-DPAT from 5HT1A in Sprague-Dawley rat brain cortex by liquid scintillation counting. The note with it: read-out: Ki. The method in brief: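 Male Sprague–Dawley rat (180–220 g) cerebral cortex membranes, washed and preincubated 10 min at 37 °C, in Tris–HCl pH 7.7 with pargyline, 4 mM CaCl2, 0.1% ascorbate. [3H]-8-OH-DPAT at 0.1 nM final, 30 min at 37 °C, GF/B filtration. Nonspecific binding defined with 5-HT. Six concentrations in triplicate; IC50 converted to Ki by Cheng–Prusoff using Scatchard KD.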

Assay [2] has as its target T2, 5-hydroxytryptamine receptor 2C (Rattus norvegicus, UniProt P08909).
T2 sequence (P08909 whole entry): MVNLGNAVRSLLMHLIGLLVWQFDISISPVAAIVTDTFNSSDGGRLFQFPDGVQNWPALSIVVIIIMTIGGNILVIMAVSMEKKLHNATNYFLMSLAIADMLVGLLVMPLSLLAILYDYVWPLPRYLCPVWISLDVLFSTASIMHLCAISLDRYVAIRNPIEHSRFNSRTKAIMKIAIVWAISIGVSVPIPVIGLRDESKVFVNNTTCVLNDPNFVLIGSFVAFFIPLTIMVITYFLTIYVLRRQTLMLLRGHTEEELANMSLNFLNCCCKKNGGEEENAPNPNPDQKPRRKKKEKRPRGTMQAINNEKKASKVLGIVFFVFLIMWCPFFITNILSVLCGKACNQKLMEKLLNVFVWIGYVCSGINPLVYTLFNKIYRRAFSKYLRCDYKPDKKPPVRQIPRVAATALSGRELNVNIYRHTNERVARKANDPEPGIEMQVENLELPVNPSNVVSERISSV
As to the kind of experiment: Displacement of [3H]mesulergine from 5HT2C in Sprague-Dawley rat brain cortex by liquid scintillation counting. The following applies: read-out: Ki. Summed up:
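Frontal cortex of male Sprague–Dawley rats (180–220 g), in 50 mM Tris-HCl, 0.5 mM EDTA, 10 mM MgCl2, pH 7.4, plus 0.1% ascorbate and pargyline. Triplicate 2.0 mL assays: 5-HT2A with 5 mg tissue and 0.4 nM [3H]ketanserin; 5-HT2C with 10 mg tissue and 1 nM [3H]mesulergine. 15 min at 37 °C, PEI-soaked filters. IC50 from six concentrations converted to Ki (Cheng–Prusoff).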
For orientation: Displacement assays read how much labelled ligand stays bound in the presence of the test substance.

In assay [3] the target is T3, Adrenergic receptor alpha-2 (Rattus norvegicus, UniProt P22086+P19328+P22909).
T3 sequence (P22086 whole entry): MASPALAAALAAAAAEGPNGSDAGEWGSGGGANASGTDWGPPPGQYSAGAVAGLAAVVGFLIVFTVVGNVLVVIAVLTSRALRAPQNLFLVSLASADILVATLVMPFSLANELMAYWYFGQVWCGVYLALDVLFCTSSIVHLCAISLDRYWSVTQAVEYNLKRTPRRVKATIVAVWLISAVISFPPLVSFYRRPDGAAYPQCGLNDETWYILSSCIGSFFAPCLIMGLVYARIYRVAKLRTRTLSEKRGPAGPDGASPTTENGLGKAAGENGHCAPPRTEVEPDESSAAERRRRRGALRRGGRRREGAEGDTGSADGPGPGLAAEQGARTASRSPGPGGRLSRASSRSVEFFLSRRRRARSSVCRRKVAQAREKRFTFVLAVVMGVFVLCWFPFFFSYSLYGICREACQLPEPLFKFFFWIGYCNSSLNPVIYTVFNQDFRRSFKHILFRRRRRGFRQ
T3 sequence (P19328 whole entry): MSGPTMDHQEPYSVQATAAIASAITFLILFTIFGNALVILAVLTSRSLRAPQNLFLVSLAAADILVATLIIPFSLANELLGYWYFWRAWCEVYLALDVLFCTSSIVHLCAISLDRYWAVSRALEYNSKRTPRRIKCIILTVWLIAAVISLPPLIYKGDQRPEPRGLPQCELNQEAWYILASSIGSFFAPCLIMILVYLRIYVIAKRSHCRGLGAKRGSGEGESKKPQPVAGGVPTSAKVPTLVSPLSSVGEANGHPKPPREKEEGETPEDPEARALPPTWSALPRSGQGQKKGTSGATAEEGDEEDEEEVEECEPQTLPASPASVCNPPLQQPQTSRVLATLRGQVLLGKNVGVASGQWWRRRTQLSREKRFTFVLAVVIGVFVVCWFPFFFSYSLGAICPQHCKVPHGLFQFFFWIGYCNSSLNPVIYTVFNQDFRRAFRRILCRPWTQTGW
T3 sequence (P22909 whole entry): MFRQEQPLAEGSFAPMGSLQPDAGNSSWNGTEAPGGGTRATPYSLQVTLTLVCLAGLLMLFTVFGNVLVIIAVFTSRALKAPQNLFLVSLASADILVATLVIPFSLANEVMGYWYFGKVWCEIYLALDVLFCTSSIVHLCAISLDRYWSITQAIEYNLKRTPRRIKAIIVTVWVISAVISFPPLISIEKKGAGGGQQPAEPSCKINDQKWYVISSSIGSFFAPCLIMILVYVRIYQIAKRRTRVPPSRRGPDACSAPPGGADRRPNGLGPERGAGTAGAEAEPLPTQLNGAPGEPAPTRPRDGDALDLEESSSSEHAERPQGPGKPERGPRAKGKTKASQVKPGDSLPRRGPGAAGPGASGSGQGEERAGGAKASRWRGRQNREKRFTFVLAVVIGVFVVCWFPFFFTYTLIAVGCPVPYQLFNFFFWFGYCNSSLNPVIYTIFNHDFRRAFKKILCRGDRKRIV
In words: Displacement of [3H]yohimbine from alpha2 adrenergic receptor in rat brain cortex by liquid scintillation counting. In kind it is tissue-based. The method in brief:
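Cortical membranes prepared in 5 mM Tris–HCl/5 mM EDTA pH 7.3, washed three times; 10 mg fresh tissue per tube. [3H]yohimbine at 1 nM final, 30 min at 25 °C, GF/B filtration, washed with Tris–HCl/EDTA pH 7.5. Nonspecific binding defined with […]. IC50 converted to Ki by Cheng–Prusoff.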

By Ki is commonly meant a measure of affinity in units of concentration, obtained from inhibition or displacement. Consider `CCOC(=O)c1cc2cc(OCCCN3CCN(c4ccc(OC)cc4)CC3)ccc2[nH]1`, for which the Ki is 10 µM in assay [1], 0.0504 µM in assay [2] and 6.48 µM in assay [3].
With `CCOC(=O)c1cc2cc(OCCCN3CCN(Cc4ccc5c(c4)OCO5)CC3)ccc2[nH]1`, the Ki is 10 µM in assay [1], 0.0436 µM in assay [2] and 0.231 µM in assay [3].
For the compound `CCOC(=O)c1cc2cc(OCCCN3CCN(c4cccc(Cl)c4)CC3)ccc2[nH]1`, the Ki is 0.039 µM in assay [1], 0.00128 µM in assay [2] and 1.35 µM in assay [3].
